Source: ChEMBL document CHEMBL1123492, “Carboxyl-modified amino acids and peptides as protease inhibitors” (J Med Chem, 1986)

Tests used:
[1] = Michaelis constant against leucine aminopeptidase-C
[2] = Michaelis constant against Leucine aminopeptidase-M
[3] = test system: NCC(=O)NC(Cc1ccccc1)C(=O)Nc1ccc([N+](=O)[O-])cc1; assay: Michaelis constant against Dipeptidyl aminopeptidase 1
In short: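 Cathepsin C diluted 1:200 daily in ice-cold 50 mM citrate pH 5 with 10 mM cysteamine. Gly-Phe p-nitroanilide hydrolysis at 37 °C read at 405 nm (Δε 9900 M⁻¹ cm⁻¹), started by adding substrate to prewarmed enzyme/inhibitor. Irreversible inhibition: enzyme preincubated with varied inhibitor levels, aliquots diluted into substrate over time. k_app from ln(% activity) vs time; Ki and k2 from 1/k_app vs 1/[I].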

Compound	Km [1] [µM]	Km [2] [µM]	Km [3] [µM]
CC(C)C[C@H](N)C(=O)Nc1ccc([N+](=O)[O-])cc1	2100	600	
Dipeptidyl peptidase 1 (Homo sapiens), P53634			3100
